Results published in ChEMBL document CHEMBL1126247, “Iodoaminopotentidine and related compounds: a new class of ligands with high affinity and selectivity for the histamine H2 receptor” (J Med Chem, 1992).

Experiments:
[1] = target: T1, Adrenergic receptor alpha-1 (Rattus norvegicus, UniProt P15823+P23944+P43140); test: (§1) Alpha-1 adrenergic receptor antagonistic activity on the rat aorta determined by Schild plot.; type: functional, tissue-based
T1 sequence (P15823 whole entry): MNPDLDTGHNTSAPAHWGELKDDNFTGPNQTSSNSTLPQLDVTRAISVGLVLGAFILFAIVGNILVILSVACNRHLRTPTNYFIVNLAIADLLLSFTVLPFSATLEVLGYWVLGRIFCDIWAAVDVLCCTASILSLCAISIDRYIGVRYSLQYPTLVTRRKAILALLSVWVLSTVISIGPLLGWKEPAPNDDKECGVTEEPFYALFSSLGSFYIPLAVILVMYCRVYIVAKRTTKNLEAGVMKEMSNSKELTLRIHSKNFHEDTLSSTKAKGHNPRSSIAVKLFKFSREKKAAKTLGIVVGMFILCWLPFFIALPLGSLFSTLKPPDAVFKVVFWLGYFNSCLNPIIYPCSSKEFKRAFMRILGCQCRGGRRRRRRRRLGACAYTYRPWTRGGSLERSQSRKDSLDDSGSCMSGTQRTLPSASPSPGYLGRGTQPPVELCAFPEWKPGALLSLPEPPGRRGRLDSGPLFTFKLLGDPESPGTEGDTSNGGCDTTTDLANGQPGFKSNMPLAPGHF
T1 sequence (P23944 whole entry): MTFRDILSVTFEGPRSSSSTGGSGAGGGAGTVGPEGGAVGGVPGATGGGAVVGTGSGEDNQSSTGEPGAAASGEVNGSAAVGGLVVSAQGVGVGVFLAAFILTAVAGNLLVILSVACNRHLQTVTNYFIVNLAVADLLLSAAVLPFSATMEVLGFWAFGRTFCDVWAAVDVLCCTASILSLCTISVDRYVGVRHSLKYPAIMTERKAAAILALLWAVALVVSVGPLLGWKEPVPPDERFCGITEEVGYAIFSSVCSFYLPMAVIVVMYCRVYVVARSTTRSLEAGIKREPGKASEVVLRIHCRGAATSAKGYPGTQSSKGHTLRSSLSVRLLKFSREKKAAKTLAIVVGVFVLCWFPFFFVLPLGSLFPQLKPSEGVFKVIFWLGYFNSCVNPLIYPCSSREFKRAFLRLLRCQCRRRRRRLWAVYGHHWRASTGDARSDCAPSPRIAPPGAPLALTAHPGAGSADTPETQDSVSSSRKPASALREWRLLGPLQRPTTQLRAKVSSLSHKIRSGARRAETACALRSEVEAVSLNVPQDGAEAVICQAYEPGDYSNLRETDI
T1 sequence (P43140 whole entry): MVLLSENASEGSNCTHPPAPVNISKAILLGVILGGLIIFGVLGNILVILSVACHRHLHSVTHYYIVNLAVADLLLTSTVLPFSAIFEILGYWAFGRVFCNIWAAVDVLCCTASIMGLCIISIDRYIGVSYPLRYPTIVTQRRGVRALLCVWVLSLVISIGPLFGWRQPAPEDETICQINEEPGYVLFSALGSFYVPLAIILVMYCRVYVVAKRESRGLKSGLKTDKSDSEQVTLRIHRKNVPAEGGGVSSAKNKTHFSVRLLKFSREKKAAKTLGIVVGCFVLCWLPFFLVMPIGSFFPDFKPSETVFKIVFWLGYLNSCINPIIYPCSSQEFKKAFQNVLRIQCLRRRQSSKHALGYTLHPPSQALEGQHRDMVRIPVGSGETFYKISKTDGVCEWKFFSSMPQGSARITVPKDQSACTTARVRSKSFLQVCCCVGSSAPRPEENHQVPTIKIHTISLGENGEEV
Method in brief: (§2)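 Endothelium-denuded thoracic aortic rings from the same rats, mounted isometrically, resting force 20 mN. Equilibration 140 min with two primings of 0.1 μM (R)-phenylephrine. Cumulative (R)-phenylephrine (0.003-10 μM) curves recorded with 1 μM (±)-propranolol present.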

[2] = target: Histamine H2 receptor (Cavia porcellus) (UniProt P47747); test: Inhibition of the positive chronotropic response (histamine H2 receptor antagonism) of guinea pig right atrium relative to cimetidine.; type: functional, tissue-based; conditions: Cardiac atrium
Sequence of Histamine H2 receptor (Cavia porcellus) (P47747 whole entry): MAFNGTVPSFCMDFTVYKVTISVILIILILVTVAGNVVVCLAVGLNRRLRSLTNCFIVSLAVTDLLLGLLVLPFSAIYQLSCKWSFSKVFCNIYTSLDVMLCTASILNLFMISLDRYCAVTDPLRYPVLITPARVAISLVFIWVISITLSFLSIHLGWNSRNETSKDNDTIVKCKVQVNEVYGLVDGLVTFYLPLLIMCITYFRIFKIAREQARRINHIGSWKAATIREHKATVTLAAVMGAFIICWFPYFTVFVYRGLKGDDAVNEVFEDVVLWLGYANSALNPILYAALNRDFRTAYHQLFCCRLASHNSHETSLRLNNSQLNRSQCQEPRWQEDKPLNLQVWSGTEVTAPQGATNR

[3] = target: Histamine H2 receptor (Cavia porcellus) (UniProt P47747); test: Histamine H2 receptor antagonistic activity at concentrations of 0.03,0.1 and 0.3 uM on the isolated guinea pig right atrium.; type: functional, tissue-based; conditions: Cardiac atrium
[4] = target: Serotonin 2 (5-HT2) receptor (Rattus norvegicus, UniProt P30994+P08909+P14842); test: (§3) 5-hydroxytryptamine 2 receptor antagonistic activity on the rat tail artery determined by Schild plot.; type: functional, tissue-based
Method in brief: (§4)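 Endothelium-denuded ventral tail artery segments from male Wistar rats (280-350 g), resting force 5 mN, 120 min equilibration with one 1 μM 5-HT priming. Two to three cumulative 5-HT (0.01-10 μM) curves per preparation.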

[5] = target: T2, Serotonin 2 (5-HT2) receptor (Rattus norvegicus) (UniProt P30994+P08909+P14842); test: as §3; type: functional, tissue-based; method in brief: as §4
T2 sequence (P08909 whole entry, looked up): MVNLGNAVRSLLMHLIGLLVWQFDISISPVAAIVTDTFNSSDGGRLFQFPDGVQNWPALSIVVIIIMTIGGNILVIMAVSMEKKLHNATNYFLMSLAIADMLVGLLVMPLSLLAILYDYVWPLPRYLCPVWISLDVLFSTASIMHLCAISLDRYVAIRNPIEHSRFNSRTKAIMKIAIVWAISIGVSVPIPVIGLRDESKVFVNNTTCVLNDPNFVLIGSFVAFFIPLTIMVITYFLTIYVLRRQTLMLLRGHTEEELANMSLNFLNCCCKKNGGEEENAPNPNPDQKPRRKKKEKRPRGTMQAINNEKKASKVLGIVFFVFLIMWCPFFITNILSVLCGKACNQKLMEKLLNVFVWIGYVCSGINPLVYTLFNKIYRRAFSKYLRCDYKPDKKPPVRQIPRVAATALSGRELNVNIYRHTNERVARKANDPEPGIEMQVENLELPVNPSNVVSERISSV
T2 sequence (P14842 whole entry, looked up): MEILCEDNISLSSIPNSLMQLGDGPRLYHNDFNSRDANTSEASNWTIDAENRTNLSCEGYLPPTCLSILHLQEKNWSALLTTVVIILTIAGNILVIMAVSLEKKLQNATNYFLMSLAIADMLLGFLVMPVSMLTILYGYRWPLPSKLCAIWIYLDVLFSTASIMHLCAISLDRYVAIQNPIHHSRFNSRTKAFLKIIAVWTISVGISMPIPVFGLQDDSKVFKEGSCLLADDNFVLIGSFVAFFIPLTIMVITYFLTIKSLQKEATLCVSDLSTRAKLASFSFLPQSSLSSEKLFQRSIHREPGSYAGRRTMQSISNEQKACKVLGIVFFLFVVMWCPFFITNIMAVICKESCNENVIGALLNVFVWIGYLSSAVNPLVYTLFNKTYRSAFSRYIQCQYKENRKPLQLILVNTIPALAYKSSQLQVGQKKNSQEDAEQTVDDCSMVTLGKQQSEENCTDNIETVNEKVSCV
T2 sequence (P30994 whole entry, looked up): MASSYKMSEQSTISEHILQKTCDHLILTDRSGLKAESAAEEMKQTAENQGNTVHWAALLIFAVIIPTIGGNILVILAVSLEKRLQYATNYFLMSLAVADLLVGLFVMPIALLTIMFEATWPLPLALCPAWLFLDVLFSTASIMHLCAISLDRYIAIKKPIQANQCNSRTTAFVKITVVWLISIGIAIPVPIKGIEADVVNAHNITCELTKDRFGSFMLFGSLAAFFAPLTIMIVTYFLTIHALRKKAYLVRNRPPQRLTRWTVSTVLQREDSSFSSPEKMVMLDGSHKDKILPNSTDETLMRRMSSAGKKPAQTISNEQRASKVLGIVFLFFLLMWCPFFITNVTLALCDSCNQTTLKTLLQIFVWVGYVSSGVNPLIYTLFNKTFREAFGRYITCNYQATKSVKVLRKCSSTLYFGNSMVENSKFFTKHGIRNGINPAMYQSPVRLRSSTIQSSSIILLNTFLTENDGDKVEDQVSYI

[6] = target: Histamine H2 receptor (Cavia porcellus) (UniProt P47747); test: Histamine H2 receptor antagonistic activity on the isolated guinea pig right atrium determined by Schild plot.; type: functional, tissue-based; conditions: Cardiac atrium
[7] = target: Histamine H1 receptor (Cavia porcellus) (UniProt P31389); test: Histamine H1 receptor antagonistic activity at a concentration of 3 and 10 uM on the isolated guinea pig iluem.; type: functional
Method in brief: (§5)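 Whole proximal guinea pig ileum segments in Tyrode's solution gassed with 95% O2/5% CO2, isotonic recording at 10 mN load. Cumulative histamine (0.01-3 μM) curves. Antagonist applied 10 min before the curve. pK_B from concentration ratio, or pA2 by Schild plot.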
Target sequence in this assay (P31389 whole entry): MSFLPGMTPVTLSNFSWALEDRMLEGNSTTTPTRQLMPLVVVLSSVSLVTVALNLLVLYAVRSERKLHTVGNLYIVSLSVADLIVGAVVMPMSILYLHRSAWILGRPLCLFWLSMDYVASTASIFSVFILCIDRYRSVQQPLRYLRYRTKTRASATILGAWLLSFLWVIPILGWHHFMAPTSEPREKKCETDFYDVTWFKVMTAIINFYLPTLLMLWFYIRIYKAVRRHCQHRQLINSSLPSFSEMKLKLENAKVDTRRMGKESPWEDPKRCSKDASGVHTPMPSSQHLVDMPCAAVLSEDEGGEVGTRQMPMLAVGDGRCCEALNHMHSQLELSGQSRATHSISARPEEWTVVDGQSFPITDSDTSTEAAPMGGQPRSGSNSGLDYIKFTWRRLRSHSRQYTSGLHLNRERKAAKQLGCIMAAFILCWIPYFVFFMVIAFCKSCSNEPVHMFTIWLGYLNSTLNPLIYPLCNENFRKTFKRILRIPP

[8] = target: Muscarinic acetylcholine receptor M3 (Cavia porcellus) (UniProt Q8VH26); test: muscarinic acetylcholine receptor M3 antagonistic activity at concentrations of 10 and 30 uM on the isolated guinea pig iluem.; type: functional
Sequence of Muscarinic acetylcholine receptor M3 (Cavia porcellus) (Q8VH26 1-587): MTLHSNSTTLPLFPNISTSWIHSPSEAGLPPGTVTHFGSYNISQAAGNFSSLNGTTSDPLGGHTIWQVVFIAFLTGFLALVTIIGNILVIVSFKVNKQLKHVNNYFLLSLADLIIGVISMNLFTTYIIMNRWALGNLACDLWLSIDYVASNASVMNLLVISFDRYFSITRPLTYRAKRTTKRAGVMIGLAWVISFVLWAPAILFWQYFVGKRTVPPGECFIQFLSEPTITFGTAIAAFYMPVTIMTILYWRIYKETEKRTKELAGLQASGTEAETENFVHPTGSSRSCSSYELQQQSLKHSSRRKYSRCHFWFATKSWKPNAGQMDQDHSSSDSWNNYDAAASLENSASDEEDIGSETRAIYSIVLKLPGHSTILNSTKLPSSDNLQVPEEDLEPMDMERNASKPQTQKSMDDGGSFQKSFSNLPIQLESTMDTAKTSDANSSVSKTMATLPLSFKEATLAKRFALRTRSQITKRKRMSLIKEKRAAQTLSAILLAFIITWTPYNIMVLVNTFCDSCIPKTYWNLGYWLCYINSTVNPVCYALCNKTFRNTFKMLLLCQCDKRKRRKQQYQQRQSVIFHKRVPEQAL
Method in brief: (§6)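 Guinea pig proximal ileum, isotonic recording under a 10 mN load in gassed Tyrode's solution. Cumulative carbachol (3-300 nM) curves as reference agonist. Antagonist incubated 10 min. pK_B calculated from concentration ratio, or pA2 by Schild plot.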

[9] = target: Beta-1 adrenergic receptor (Cavia porcellus) (UniProt B0FL73); test: Beta-1 Adrenergic receptor antagonistic activity at concentrations of 10 and 30 uM on the isolated guinea pig right atrium.; type: functional, tissue-based; conditions: Cardiac atrium
Sequence of Beta-1 adrenergic receptor (Cavia porcellus) (B0FL73 1-467): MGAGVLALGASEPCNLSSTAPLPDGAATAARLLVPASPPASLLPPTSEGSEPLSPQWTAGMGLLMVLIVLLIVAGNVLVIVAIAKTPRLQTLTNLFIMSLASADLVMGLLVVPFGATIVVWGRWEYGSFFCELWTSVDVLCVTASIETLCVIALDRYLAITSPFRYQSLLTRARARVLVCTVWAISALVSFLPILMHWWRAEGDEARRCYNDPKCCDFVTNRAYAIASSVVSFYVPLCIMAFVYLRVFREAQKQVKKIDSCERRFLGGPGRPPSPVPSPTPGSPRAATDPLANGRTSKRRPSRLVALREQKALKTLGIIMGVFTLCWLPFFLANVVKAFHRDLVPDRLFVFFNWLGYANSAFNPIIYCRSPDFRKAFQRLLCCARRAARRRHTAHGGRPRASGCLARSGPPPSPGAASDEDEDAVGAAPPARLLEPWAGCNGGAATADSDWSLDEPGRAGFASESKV
Method in brief: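 Spontaneously beating guinea pig right atrium, isometric recording of chronotropic response. Cumulative isoprenaline (0.1-30 nM) curves as reference agonist. Incubation handled as in the H2 protocol. pK_B = -log[antagonist] + log(concentration ratio - 1).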

[10] = target: T3, Adrenergic receptor alpha-1 (Rattus norvegicus) (UniProt P15823+P23944+P43140); test: as §1; type: functional, tissue-based; method in brief: as §2
[11] = target: Histamine H2 receptor (Cavia porcellus) (UniProt P47747); test: Histamine H2 receptor antagonistic activity at a concentration of 0.1 uM on the isolated guinea pig right atrium.; type: functional, tissue-based; conditions: Cardiac atrium
[12] = Inhibition of the positive chronotropic response (H2-antagonism) of guinea pig right atrium relative to cimetidine.; type: functional, Cavia porcellus, Cardiac atrium
[13] = target: Histamine H2 receptor (Cavia porcellus) (UniProt P47747); test: Histamine H2 receptor antagonistic activity at a concentration of 30 uM on the isolated guinea pig right atrium.; type: functional, tissue-based; conditions: Cardiac atrium
[14] = target: Muscarinic acetylcholine receptor M3 (Cavia porcellus) (UniProt Q8VH26); test: muscarinic acetylcholine receptor M3 antagonistic activity on the isolated guinea pig ileum determined by Schild plot.; type: functional, tissue-based; method in brief: as §6
Histamine H2 receptor [15] = target: T4, Histamine H2 receptor (Cavia porcellus, UniProt P47747); test: Histamine H2 receptor antagonistic activity on the isolated guinea pig right atrium.; conditions: read-out: pA2 (converted)
T4 sequence (P47747 whole entry): as the sequence (P47747 whole entry) above

[16] = target: Histamine H2 receptor (Cavia porcellus) (UniProt P47747); test: Histamine H2 receptor antagonistic activity at concentrations of 0.03 and 0.1 uM on the isolated guinea pig right atrium.; type: functional, tissue-based; conditions: Cardiac atrium
[17] = target: Muscarinic acetylcholine receptor M3 (Cavia porcellus, UniProt Q8VH26); test: muscarinic acetylcholine receptor M3-antagonistic activity on the isolated guinea pig ileum determined by Schild plot.; type: functional, tissue-based; conditions: read-out: pA2 (converted); method in brief: as §6
Sequence of Muscarinic acetylcholine receptor M3 (Q8VH26 whole entry): as the sequence (Q8VH26 1-587) above

[18] = target: Histamine H1 receptor (Cavia porcellus) (UniProt P31389); test: (§7) Histamine H1 receptor antagonistic activity on the isolated guinea pig ileum determined by Schild plot.; type: functional, tissue-based; method in brief: as §5
Target sequence in this assay (P31389 whole entry): as the sequence (P31389 whole entry) above

Histamine H1 receptor = Histamine H1 receptor (Cavia porcellus, UniProt P31389); test: as §7; type: functional, tissue-based; conditions: read-out: pA2 (converted); method in brief: as §5
Sequence of Histamine H1 receptor (P31389 whole entry): as above

[19] = target: Histamine H2 receptor (Cavia porcellus) (UniProt P47747); test: Histamine H2 receptor antagonistic activity at a concentration of 0.03 and 1 uM on the isolated guinea pig right atrium.; type: functional, tissue-based; conditions: Cardiac atrium
[20] = target: T3, Adrenergic receptor alpha-1 (Rattus norvegicus); test: Alpha-1 adrenergic receptor antagonistic activity at concentrations of 3,10,30and 100 uM on the rat aorta.; type: functional; method in brief: as §2
[21] = target: Muscarinic acetylcholine receptor M3 (Cavia porcellus) (UniProt Q8VH26); test: muscarinic acetylcholine receptor M3 antagonistic activity at concentrations of 3 and 10 uM on the isolated guinea pig iluem.; type: functional; method in brief: as §6
[22] = target: T2, Serotonin 2 (5-HT2) receptor (Rattus norvegicus); test: 5-hydroxytryptamine 2 receptor antagonistic activity at concentrations of3,10 and 30 uM on the rat tail artery.; type: functional, tissue-based; method in brief: as §4
[23] = target: Histamine H1 receptor (Cavia porcellus) (UniProt P31389); test: Histamine H1 receptor antagonistic activity at concentrations of 3 and 10 uM on the isolated guinea pig iluem.; type: functional; method in brief: as §5
Target sequence in this assay (P31389 whole entry): as above

[24] = target: Histamine H2 receptor (Cavia porcellus) (UniProt P47747); test: Histamine H2 receptor antagonistic activity at concentrations of 0.3,1 and 3 uM on the isolated guinea pig right atrium.; type: functional, tissue-based; conditions: Cardiac atrium
[25] = target: Muscarinic acetylcholine receptor M3 (Cavia porcellus) (UniProt Q8VH26); test: Muscarinic acetylcholine receptor M3 antagonistic activity at concentrations of 10 and 30 uM on the isolated guinea pig iluem.; type: functional; method in brief: as §6
[26] = target: Histamine H2 receptor (Cavia porcellus) (UniProt P47747); test: Histamine H2 receptor antagonistic activity at concentrations of 0.1,0.3 and 1 uM on the isolated guinea pig right atrium.; type: functional, tissue-based; conditions: Cardiac atrium
Histamine H2 receptor [27] = target: T4, Histamine H2 receptor; test: Inhibition of [125I]APT binding to H2 receptors in guinea pig cerebral membranes.; type: cell membranes
Method in brief: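 Striatal membranes from male Hartley guinea pigs (200-300 g) in 50 mM sodium/potassium phosphate, pH 7.5, with 0.1% gelatin. Stopped with cold buffer containing 0.1% BSA, then filtered on polyethylenimine-treated glass-fiber filters and γ-counted. Azido compounds handled under dim light.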

[28] = target: Histamine H2 receptor (Cavia porcellus) (UniProt P47747); test: Potency to inhibit the positive chronotropic response (H2-antagonism) of guinea pig right atrium relative to cimetidine.; type: functional, tissue-based; conditions: Cardiac atrium
[29] = target: Histamine H2 receptor (Cavia porcellus) (UniProt P47747); test: Histamine H2 receptor antagonism at a concentration of 1 umolar on the isolated guinea pig right atrium.; type: functional, tissue-based; conditions: Cardiac atrium
[30] = target: Histamine H1 receptor (Cavia porcellus) (UniProt P31389); test: Histamine H1 receptor antagonistic activity on the isolated guinea pig ileum determined by Schild plot.
Target sequence in this assay (P31389 whole entry, looked up): as the sequence (P31389 whole entry) above

[31] = target: Histamine H2 receptor (Cavia porcellus) (UniProt P47747); test: Histamine H2 receptor antagonistic activity at a concentration of 0.3 uM on the isolated guinea pig right atrium; type: functional, tissue-based; conditions: Cardiac atrium
[32] = target: Muscarinic acetylcholine receptor M3 (Cavia porcellus) (UniProt Q8VH26); conditions: 10 uM
[33] = target: Histamine H2 receptor (Cavia porcellus) (UniProt P47747); conditions: Cardiac atrium
[34] = target: Histamine H2 receptor (Cavia porcellus) (UniProt P47747); conditions: Cardiac atrium, 10 uM

N#CN/C(=N\CCNC(=O)c1ccc(N)c(I)c1)NCCCOc1cccc(CN2CCCCC2)c1
pA2 [1]: 5.59
Relative potency [2]: 1440%
pKB [3]: 7.52
pA2 [4]: 6.06
Slope [5]: 1.09
Slope [6]: 0.9
pKB [7]: 5.96
pKB [8]: 5.49
pKB [9]: 4.77
Slope [10]: 1.29

N#CN/C(=N\CCNc1ccccc1[N+](=O)[O-])NCCCOc1cccc(CN2CCCCC2)c1
Relative potency [2]: 1120%
pKB [11]: 7.45

N#CN/C(=N\CCCOc1cccc(CN2CCCCC2)c1)N1CCN(C(=O)c2ccccc2)CC1
Relative potency [12]: 6%
pKB [13]: 5.16

N#CN/C(=N\CCNC(=O)c1cc(I)c(N)c(I)c1)NCCCOc1cccc(CN2CCCCC2)c1
Slope [14]: 1.04
Kb (Histamine H2 receptor [15]): 16.2 nM
pKB [16]: 7.79
Relative potency [2]: 2460%
Kb [17]: 1700 nM
Slope [18]: 0.91
Kb (Histamine H1 receptor): 1.58 µM

N#CN/C(=N\CCNc1ccccc1[N+](=O)[O-])NCCCCOc1cccc(CN2CCCCC2)c1
pKB [19]: 8.04
Relative potency [2]: 4360%

N#CN/C(=N\CCNC(=O)c1ccc(N=[N+]=[N-])c(I)c1)NCCCOc1cccc(CN2CCCCC2)c1
pKB [20]: 6.17
pKB [21]: 5.48
Relative potency [2]: 257%
Slope [6]: 1.2
pKB [22]: 6.05
pKB [9]: 5.12
pKB [23]: 5.62
pKB [24]: 6.98

N#CN/C(=N\CCNC(=O)c1ccc(N)cc1)NCCCOc1cccc(CN2CCCCC2)c1 [AMINOPOTENTIDINE]
pKB [25]: 5.16
Slope [6]: 1.09
pKB [26]: 7.28
Ki (Histamine H2 receptor [27]): 9.77 nM
Relative potency [28]: 660%
pKB [29]: 7.22
Kb (Histamine H1 receptor): 26.9 µM
Slope [30]: 0.88

N#CN/C(=N\CCNC(=O)c1cccc(I)c1)NCCCOc1cccc(CN2CCCCC2)c1
pKB [31]: 7.57
pKB [32]: 5.61
pKB [33]: 7.62
Relative potency [28]: 1480%
Slope [30]: 1.25

N#CN/C(=N\CCN)NCCCOc1cccc(CN2CCCCC2)c1
Relative potency [12]: 36%
pKB [34]: 5.95
